We go through nine molecules from PMC4767723 (Drugs in R&D, 2016).

For data set [1] the following is noted: cited from earlier work.
Data set [2] deals with international normalized ratio (INR). The data set can be described thus: Warfarin interaction study, pharmacodynamics. Also on record: species or system human. The settings on record: in vivo.
The subject of another data set is BCRP. To be noted: read-out: half maximal inhibitory concentration (IC50), BCRP; in vitro; ref AstraZeneca, data on file; cited from earlier work.
Data set [3] in a line: Safety and tolerability, all three studies. It is filed as in vivo, human. In short, it runs like this: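 Healthy subjects. Safety set was everyone given at least one dose of investigational product, with all available data used. Assessed throughout: incidence and severity of adverse events, clinical laboratory data, vital signs, 12-lead ECG and physical examination. AEs were tabulated by MedDRA. In the statin study, single statin doses were given alone and then with fostamatinib in a two-period, fixed-sequence design.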

The test system of data set [4] is progesterone, luteinizing hormone, follicle-stimulating hormone, sex hormone-binding globulin. Kind of data set: OC interaction study, pharmacodynamics. It is filed as in vivo, human.
The conditions of data set [5]: for Increase in AUC with fostamatinib / Individual Cmax differences (warfarin alone to warfarin plus fostamatinib): human; for Increase in AUC with fostamatinib / Individual Cmax differences (warfarin alone to warfarin plus fostamatinib) / Individual AUC differences / Prolongation of t½λz: in vivo.
Test in data set [6]: not given
This is another data set of the same source.

The conditions of data set [7]: typical value; not determined in the current studies; cited from earlier work.
The format of data set [8] is in vivo, human. The settings on record: for Change in AUCss on fostamatinib co-administration with OC / Change in Cmax,ss on fostamatinib co-administration with OC: increase in exposure.
Setting [9] is: fostamatinib co-administration with OC.

The structures appear in SMILES notation. pIC50: −log10 of the molar value. Like-named read-outs stand apart in the source and are kept apart here.

`CC(C)c1nc(N(C)S(C)(=O)=O)nc(-c2ccc(F)cc2)c1/C=C/[C@@H](O)C[C@@H](O)CC(=O)O` [Rosuvastatin, rosuvastatin]: under “human, in vivo”, the “Increase in AUC with fostamatinib” value is given as 96% and the “Increase in Cmax with fostamatinib” value came to 88%. The “absorption (restricted by BCRP)” value in data set [1] is listed as 50%.

For `COc1cc(Nc2ncc(F)c(Nc3ccc4c(n3)N(COP(=O)(O)O)C(=O)C(C)(C)O4)n2)cc(OC)c1OC` [Fostamatinib, fostamatinib], in data set [2], the “AUCINR,0–168 ratio Warfarin + fostamatinib/warfarin alone” value is 97.0% and the “INRmax ratio Warfarin + fostamatinib/warfarin alone” value is 89.7%. The pIC50 with BCRP is 7.30. For the same molecule, the Tolerability entry in data set [3] is recorded as “well tolerated”. Moreover, in data set [4] (setting [9]), the “Decrease in exposure to follicle-stimulating hormone” value is listed as “≈ 20%” and the “Decrease in exposure to luteinizing hormone” value is given as “≈ 20%”. Also, in data set [4] (in vivo), the “Luteinizing hormone AUCss ratio Microgynon + fostamatinib/microgynon alone” value was 83.2%, the “Luteinizing hormone Cmax,ss ratio Microgynon + fostamatinib/microgynon alone” value was 75.6%, the “Progesterone AUCss ratio Microgynon + fostamatinib/microgynon alone” value is listed as 104.3% and the “Progesterone Cmax,ss ratio Microgynon + fostamatinib/microgynon alone” value is listed as 99.8%.

With `CC(=O)C[C@H](c1ccccc1)c1c(O)c2ccccc2oc1=O` [R-Warfarin, R-warfarin], in data set [5], the “Increase in AUC with fostamatinib” value was found to be 18%, the “Individual Cmax differences (warfarin alone to warfarin plus fostamatinib)” value was −16.1 to 22%, the “Individual AUC differences” value is 5.0-33.0% and the “Prolongation of t½λz” value is “approximately 6 h”.

As for `CCC(C)(C)C(=O)O[C@H]1C[C@@H](C)C=C2C=C[C@H](C)[C@H](CC[C@@H]3C[C@@H](O)CC(=O)O3)[C@H]21` [Simvastatin, simvastatin], in [6] (human, in vivo), the “Change in tmax with fostamatinib” value is “marginal change” and the “Decrease in half-life in the presence of fostamatinib” value is on record as “approximately 3 h”. In addition, the “Net apparent reduction in clearance” value in data set [6] (with fostamatinib) was determined as 40.3%.

For `COc1cc(Nc2ncc(F)c(Nc3ccc4c(n3)NC(=O)C(C)(C)O4)n2)cc(OC)c1OC` [R406], the Increase in exposure entry (fostamatinib combined with rosuvastatin) is “≈ 10%” and the Increase in exposure result in [6] (fostamatinib combined with simvastatin) is on record as “≈ 10%”. Further, the “Cmax,ss, geometric mean” value in data set [5] (Fostamatinib + warfarin) came to 557 ng/mL; in [8] (Fostamatinib + OC, period 2 day 21), 812 ng/mL. Further, the half-life in data set [7] is ~ 14 h. For the same molecule, the pIC50 in the data set on BCRP is 7.51.

`CC(=O)C[C@@H](c1ccccc1)c1c(O)c2ccccc2oc1=O` [S-Warfarin, S-warfarin]: in data set [5], the “Increase in AUC with fostamatinib” value is on record as 13%, the “Individual Cmax differences (warfarin alone to warfarin plus fostamatinib)” value is −25.6 to 27%, the “Individual AUC differences” value is 0.0-36.0% and the “Prolongation of t½λz” value is on record as “approximately 6 h”.

On to `C#C[C@]1(O)CC[C@H]2[C@@H]3CCc4cc(O)ccc4[C@H]3CC[C@@]21C` [Ethinyl estradiol, ethinyl estradiol], for which, in [8] (geometric LS mean ratio), the “AUCss ratio Microgynon + fostamatinib/microgynon alone” value worked out at 128.2% and the “Cmax,ss ratio Microgynon + fostamatinib/microgynon alone” value was 134.3%. In addition, in data set [8], the “Change in AUCss on fostamatinib co-administration with OC” value came out at 28% and the “Change in Cmax,ss on fostamatinib co-administration with OC” value is reported as 34%.

In the case of `CCC(C)(C)C(=O)O[C@H]1C[C@@H](C)C=C2C=C[C@H](C)[C@H](CC[C@@H](O)C[C@@H](O)CC(=O)O)[C@H]21` [Simvastatin acid, simvastatin acid], in [6] (human, in vivo), the “Decrease in half-life in the presence of fostamatinib” value was “about 1.5 h”, the “Increase in AUC with fostamatinib” value was determined as 74% and the “Increase in Cmax with fostamatinib” value stood at 83%.

As to `C#C[C@]1(O)CC[C@H]2[C@@H]3CCC4=CC(=O)CC[C@@H]4[C@H]3CC[C@@]21CC` [Levonorgestrel, levonorgestrel], the “AUCss ratio Microgynon + fostamatinib/microgynon alone” value in data set [8] (geometric LS mean ratio) is 105.1%. Further, in data set [8], the “Change in AUCss on fostamatinib co-administration with OC” value turned out to be 5% and the “Change in Cmax,ss on fostamatinib co-administration with OC” value is −3%.
